Assay results taken from PubChem BioAssay.
Records with an inconclusive call do not appear. Active and inactive are the calls of the source.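 The calls were made as follows, unless noted: active = viability increase at or above a cutoff of the median across tested compounds plus 3 SD (cut at about 8.5% in these data, passing the limit was not always enough); inconclusive = some gains above the cutoff, reason not given; inactive = the rest.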

Experiments:
[1] = OD615 S. cerevisiae growth inhibition, permissive medium, pilot counter-assay, permissive growth control for S. cerevisiae lifespan shortening project (AID 705;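 active = growth inhibition above 25% in both replicates, a cutoff set 3 SD above the mean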); conditions: OD615, 24 h, at 10 µM, active compounds read high
Method in brief: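 System: S. cerevisiae with engineered DeaD lifespan system. Medium: SC raffinose/galactose permissive medium. Doses: single compound dose of 10 µM, 0.25% DMSO final. Schedule: 24 h exposure, 30 °C. Measured by: OD615 turbidity read. Read-out: growth inhibition.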

[2] = Restrictive medium S. cerevisiae growth inhibition, OD615, pilot screen of yeast lifespan reduction project, restrictive growth control (AID 706;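 active = growth inhibition above a set limit, 3 SD over mean compound inhibition, in both replicates, cut at about 43% in these data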;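 also: modified DeaD lifespan yeast strain shifted to restrictive glucose medium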); conditions: OD615, 48 h, at 10 µM, active compounds read high
Method in brief: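 Assay system – genetically modified Saccharomyces cerevisiae, DeaD replicative lifespan assay strain · Medium – CSMM-D glucose medium · Doses – 10 µM compound, 0.25% DMSO · Times – 4 h pre-incubation, 48 h exposure at 30 °C · Signal – optical density at 615 nm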

[3] = viability gain of MRP-1-high H69AR cells under doxorubicin, pilot screen, MRP-1 activator project, CellTiter-Glo, duplicate (AID 807); conditions: H69AR viability with doxorubicin, CellTiter-Glo luminescence; at 10 µM; active compounds read high;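 also: compound pretreatment 18-22 h then 72 h combined with doxorubicin; 0% = doxorubicin alone and 100% = vehicle without doxorubicin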
[4] = growth suppression of beta-catenin knockout HCT116, pilot screen, human colon tumor cells (AID 823;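 active = cell viability at or below a set limit in both duplicate runs, the limit being the all-compound median minus 4 SD, cut at about 23% in these data, passing the limit was not always enough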;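 also: 0% = wells killed by 20 µM Hyamine and 100% = untreated DMSO cell wells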); conditions: CellTiter-Glo, 60 h, at 10 µM, active compounds read low
[5] = growth suppression of PTEN-deleted HCT116, pilot screen, cell-based, HCT116 clonal line, CellTiter-Glo (AID 824;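 active = viability at or below 27.92% in each of two runs, the all-compound median minus 4 SD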;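 also: 0% = 20 µM Hyamine control and 100% = vehicle cell control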); conditions: 60 h, at 10 µM, active compounds read low
[6] = inhibitors of the yeast RAM network, pilot screen, dse1pr::URA3 reporter, 5-FOA selection (AID 869;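 active = inhibition over a set limit, the all-compound mean plus 3 SD, in both replicate runs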;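 also: 0% = DMSO wells with no growth and 100% = 10 µM 1-NA-PP1 with full growth; RAM network block rescues cells from 5-FOA so hits raise OD615 growth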); conditions: S. cerevisiae dse1pr::URA3 5-FOA growth, OD615, 2 d; at 10 µM; active compounds read high; strain carries analog-sensitive mutant Cbk1 kinase
[7] = RAM signaling pathway blockade in yeast – S. cerevisiae, Pdr1DBD-CYC8 efflux-inhibited sensitized strain, primary screen (AID 1298;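 active = RAM network inhibition above 8.4% in each of two replicates, 3 SD over the compound average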;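 also: 0% = DMSO untreated cells without growth and 100% = 10 µM 1-NA-PP1 full growth; higher means more yeast growth rescued from 5-FOA killing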); conditions: S. cerevisiae cbk1-as DSE1-URA3 strain, 5-FOA growth OD615, 2 d; at 50 µM; active compounds read high

COc1ccc(-c2nnnn2C)cc1S(=O)(=O)NCCc1ccccc1
inactive: growth inhibition [1] -8.48% | growth inhibition [2] 2.52% | viability increase [3] 0.12% | viability [4] 97.5% | viability [5] 104% | inhibition [6] 1% | RAM network inhibition [7] 3.03%

COc1cccc(-c2cc(C(=O)N3CCN(c4ncccn4)CC3)c3ccccc3n2)c1
inactive: growth inhibition [1] 0.09% | growth inhibition [2] -2.04% | viability increase [3] -6.25% | viability [4] 62% | viability [5] 64% | inhibition [6] 1.14% | RAM network inhibition [7] -0.21%

O=C(COC(=O)c1cccs1)Nc1ccccc1
inactive: growth inhibition [1] -5.3% | growth inhibition [2] 0.975% | viability increase [3] -0.14% | viability [4] 96.7% | viability [5] 97.1% | inhibition [6] 1.56% | RAM network inhibition [7] 0.11%

Cc1cc(Nc2cc(F)ccc2C)n2ncnc2n1
inactive: growth inhibition [1] -2.42% | growth inhibition [2] 9.4% | viability increase [3] -0.28% | viability [4] 102% | viability [5] 97.3% | inhibition [6] 3.77% | RAM network inhibition [7] 4.19%

CCOc1ccc(N(CC(=O)Nc2ccc(C)cc2)S(=O)(=O)c2c(C)noc2C)cc1
inactive: growth inhibition [1] -18.5% | growth inhibition [2] -19.6% | viability increase [3] -3.45% | viability [4] 79.4% | viability [5] 67.4% | inhibition [6] 1.29% | RAM network inhibition [7] 4.04%

Cc1ccc(S(=O)(=O)Cc2ccc(C(=O)N3CCCC3)o2)cc1
inactive: growth inhibition [1] -4.83% | growth inhibition [2] -13.4% | viability increase [3] -1.75% | viability [4] 99.2% | viability [5] 108% | inhibition [6] 1.19% | RAM network inhibition [7] 4.1%

COC(=O)c1cc(NC2c3ccccc3C(=O)N2c2ccc(Cl)cn2)cc(C(=O)OC)c1 (centres undefined)
inactive: growth inhibition [1] -20.1% | growth inhibition [2] -16.2% | viability increase [3] 0.19% | viability [4] 71.2% | viability [5] 64.4% | inhibition [6] 1.5% | RAM network inhibition [7] 4.41%

CCOC(=O)N1CCC(NC(=O)c2cnc3n(c2=O)CCS3)CC1
inactive: growth inhibition [1] -1% | growth inhibition [2] -6.85% | viability increase [3] 1.34% | viability [4] 101% | viability [5] 100% | inhibition [6] 2.27% | RAM network inhibition [7] 1.68%

COc1ccc2c(Cl)c(-c3nnc(SCC(N)=O)n3C)sc2c1
inactive: growth inhibition [1] -2.31% | growth inhibition [2] 11.7% | viability increase [3] -2.99% | viability [4] 106% | viability [5] 94% | inhibition [6] 1.43% | RAM network inhibition [7] 0.69%

Cn1c(SCC(=O)NCC2CCCO2)nc2c([nH]c3ccccc32)c1=O (centres undefined)
inactive: growth inhibition [1] 2.66% | growth inhibition [2] -9.87% | viability increase [3] -5.32% | viability [4] 90.5% | viability [5] 91.7% | inhibition [6] 0.065% | RAM network inhibition [7] 2.79%

CN1CCN(S(=O)(=O)c2ccc(NC(=O)c3cccc(S(=O)(=O)N4CCCC4)c3)cc2)CC1
inactive: growth inhibition [1] -5.16% | growth inhibition [2] -5.09% | viability increase [3] -3.98% | viability [4] 89.2% | viability [5] 97.2% | inhibition [6] 2% | RAM network inhibition [7] 9.3%

COc1cc(NS(=O)(=O)c2ccc3c(c2)oc(=O)n3C)cc(OC)c1OC
inactive: growth inhibition [1] -3.74% | growth inhibition [2] 0.425% | viability increase [3] -4.97% | viability [4] 41.9% | viability [5] 35.5% | inhibition [6] -0.355% | RAM network inhibition [7] 2.41%

COc1ccc(S(=O)(=O)N2CCN(c3c(C)cccc3C)CC2)cc1OC
inactive: growth inhibition [1] -1.27% | growth inhibition [2] -7.95% | viability increase [3] -1% | viability [4] 78.2% | viability [5] 74.4% | inhibition [6] 0.435% | RAM network inhibition [7] 10.8%

O=C(O)c1cc2nc(C3CC3)cc(C(F)(F)F)n2n1
inactive: growth inhibition [1] -2.34% | growth inhibition [2] -2.47% | viability increase [3] 0.62% | viability [4] 102% | viability [5] 90.1% | inhibition [6] 1.67% | RAM network inhibition [7] -2.13%

CCCCSc1nnc(C)c(=O)[nH]1
inactive: growth inhibition [1] -8.76% | growth inhibition [2] -12.2% | viability increase [3] -0.85% | viability [4] 97.6% | viability [5] 102% | inhibition [6] 1.26% | RAM network inhibition [7] 7.32%

COc1ccc(N(CC(=O)N2CCN(C)CC2)S(=O)(=O)c2ccccc2)cc1OC
inactive: growth inhibition [1] -16.8% | growth inhibition [2] -19.4% | viability increase [3] -1.07% | viability [4] 104% | viability [5] 91.8% | inhibition [6] 0.195% | RAM network inhibition [7] 1.1%

CN1CCN(CCCNC(=O)c2cc3c(-c4ccc(Cl)cc4)nn(C)c3s2)CC1
active: viability [4] 2.18% | viability [5] 2%
inactive: growth inhibition [1] -8.24% | growth inhibition [2] -2.25% | viability increase [3] -8.21% | inhibition [6] 0.445% | RAM network inhibition [7] 0.92%

CCOc1ccc(N(CC(=O)N2CCN(c3ccccc3)CC2)S(=O)(=O)c2c(C)noc2C)cc1
inactive: growth inhibition [1] 1.67% | growth inhibition [2] -1.08% | viability increase [3] -5.76% | viability [4] 76.4% | viability [5] 67.7% | inhibition [6] 1.49% | RAM network inhibition [7] 1.85%

O=C(CSCc1ccc(Cl)cc1)c1ccco1
inactive: growth inhibition [1] -9.9% | growth inhibition [2] 0.15% | viability increase [3] 0.59% | viability [4] 96.5% | viability [5] 89.8% | inhibition [6] 0.695% | RAM network inhibition [7] 2.59%

COc1ccccc1N1CCN(CC(=O)c2ccc3ccn(C(C)=O)c3c2)CC1
inactive: growth inhibition [1] -3.38% | growth inhibition [2] -12.2% | viability increase [3] -5.06% | viability [4] 88.2% | viability [5] 79.8% | inhibition [6] 1.14% | RAM network inhibition [7] 3.27%

Cc1c(C(=O)Nc2ccc(F)cc2)oc2ccc(S(=O)(=O)N3CCCC3)cc12
inactive: growth inhibition [1] -14.8% | growth inhibition [2] -6.18% | viability increase [3] -2.04% | viability [4] 101% | viability [5] 96% | inhibition [6] 3.88% | RAM network inhibition [7] 3%

C=C(C)CSc1nc2c(c(=O)[nH]c(=O)n2C)n1Cc1ccccc1
inactive: growth inhibition [1] -16.7% | growth inhibition [2] -22.9% | viability increase [3] 3.2% | viability [4] 83.8% | viability [5] 78.3% | inhibition [6] 2.96% | RAM network inhibition [7] 7.74%

Cc1noc(NS(=O)(=O)c2ccc(NC(=O)c3cnc4scc(C)n4c3=O)cc2)c1C
inactive: growth inhibition [1] -2.39% | growth inhibition [2] -5.18% | viability increase [3] 1.99% | viability [4] 101% | viability [5] 101% | inhibition [6] 2.61% | RAM network inhibition [7] 6.1%

Cc1ccc(CCN2CC(C(=O)NCCCN3CCN(C)CC3)CC2=O)cc1 (centres undefined)
inactive: growth inhibition [1] 1.07% | growth inhibition [2] -3.19% | viability increase [3] -2.38% | viability [4] 75.9% | viability [5] 92.8% | inhibition [6] -0.675% | RAM network inhibition [7] 1.23%

O=C(CN1CCCCC1)Nc1nnc(-c2ccccc2)s1
inactive: growth inhibition [1] -11.4% | growth inhibition [2] -5.87% | viability increase [3] 1.16% | viability [4] 95.2% | viability [5] 98.5% | inhibition [6] 0.38% | RAM network inhibition [7] 0.64%

O=C(Cn1nc(-c2ccccc2)ccc1=O)Nc1ccc(N2CCN(C(=O)c3ccccc3)CC2)cc1
inactive: growth inhibition [1] -10.1% | growth inhibition [2] -24.7% | viability increase [3] -1.77% | viability [4] 94.5% | viability [5] 87.3% | inhibition [6] 2.17% | RAM network inhibition [7] 8.82%

O=S(=O)(NCCN1CCCC1)c1cccc2cccnc12
inactive: growth inhibition [1] -4.34% | growth inhibition [2] 14.2% | viability increase [3] -2.62% | viability [4] 99.8% | viability [5] 92.9% | inhibition [6] 0.34% | RAM network inhibition [7] 5.38%

CC1(C)CC(=O)c2sc(NC(=O)CN3C(=O)CCC3=O)nc2C1
inactive: growth inhibition [1] -6.85% | growth inhibition [2] 0.48% | viability increase [3] -1.54% | viability [4] 103% | viability [5] 103% | inhibition [6] 0.685% | RAM network inhibition [7] 2.38%

CCOc1ccc(/C=C\C(C)=N\O)cc1
inactive: growth inhibition [1] -0.67% | growth inhibition [2] 0.775% | viability increase [3] -2.74% | viability [4] 90.3% | viability [5] 96.3% | inhibition [6] 0.065% | RAM network inhibition [7] 2.82%

Cc1cc(C)c2c(n1)nn1c(C)c(CCC(=O)NCc3ccco3)c(C)nc21
inactive: growth inhibition [1] 3.4% | growth inhibition [2] 1.73% | viability increase [3] -4.82% | viability [4] 89.8% | viability [5] 94.8% | inhibition [6] 0.545% | RAM network inhibition [7] 2.09%

COc1cccc(NS(=O)(=O)c2nc3nc(C)cc(C)n3n2)c1
inactive: growth inhibition [1] -10.2% | growth inhibition [2] -2.87% | viability increase [3] -1.57% | viability [4] 108% | viability [5] 98.9% | inhibition [6] 2.01% | RAM network inhibition [7] -1%

CCOC(=O)N1CCN(C(=O)CSc2nc3c(cnn3-c3ccc(C)cc3)c(=O)[nH]2)CC1
inactive: growth inhibition [1] -0.175% | growth inhibition [2] 4.84% | viability increase [3] -4.44% | viability [4] 95.7% | viability [5] 94.1% | inhibition [6] -0.44% | RAM network inhibition [7] 3.12%
